Published values collected from several papers.
Compare with care: the assays were run in different laboratories.
CASP3: Caspase-3 (CASP3, Homo sapiens, UniProt P42574)
DRD3: D(3) dopamine receptor (DRD3, Homo sapiens, UniProt P35462)
SLC6A3: Sodium-dependent dopamine transporter (SLC6A3, Homo sapiens, UniProt Q01959)
CA12: Carbonic anhydrase 12 (CA12, Homo sapiens, UniProt O43570)

CC/C(=C(/c1ccc(O)cc1)c1ccc(OCCN)cc1)c1ccc(O)cc1  Ki (Aromatase (CYP19A1, Homo sapiens, UniProt P11511); enzyme activity; inhibitor; fluorescence): 20 nM
O=c1c(O)c(-c2cc(O)c(O)c(O)c2)oc2cc(O)cc(O)c12  Ki (CASP3; enzyme activity; inhibitor; fluorescence): 68700 nM
CN(CC[C@@H]1C[C@H]1CNC(=O)c1cc2ccccc2[nH]1)[C@@H]1Cc2cccc3[nH]c(=O)n(c23)C1  Ki (DRD3; ligand displacement; radioligand; cell membranes): 398 nM
O=C(O[C@@H]1Cc2c(O)cc(O[C@H]3O[C@H](CO)[C@@H](O)[C@H](O)[C@H]3O)cc2O[C@@H]1c1cc(O)c(O)c(O)c1)c1cc(O)c(O)c(O)c1  Ki (Maltase-glucoamylase (Homo sapiens, UniProt O43451); enzyme activity; inhibitor): 7880 nM
OC[C@@]12C[C@@H]1[C@@H](n1cnc3c(NC(C4CCCC4)C4CCCC4)nc(Cl)cc31)[C@H](O)[C@@H]2O  Ki (SLC6A3; cell-free assay; radioligand): 3900 nM
CN(CCCCNC(=O)c1cc2ccccc2[nH]1)[C@@H]1Cc2cccc3[nH]c(=O)n(c23)C1  Ki (DRD3; ligand displacement; radioligand; cell membranes): 82.7 nM
c1ccc(CCC2=NCCN2CCc2ccccc2)cc1  Ki (DRD3; ligand displacement; radioligand): > 10000 nM
O=c1cc(-c2ccc(O)c(O)c2)oc2cc(O)cc(O)c12  Ki (CASP3; enzyme activity; inhibitor; fluorescence): 181000 nM
NS(=O)(=O)c1ccc(-n2nccc2-c2ccc(N3CCCCC3)cc2)cc1  Ki (CA12; enzyme activity; inhibitor; stopped-flow): 298 nM
O=C1c2ccccc2CCCN1CCCCN1CCN(c2ccccn2)CC1  Ki (DRD3; ligand displacement; radioligand): 3 nM
Oc1cccc(CCC2=NCCN2Cc2ccccc2)c1  Ki (DRD3; ligand displacement; radioligand): 1260 nM
CCN(CC)c1ccc(C2Nc3ccc(C(=O)c4ccccc4)cc3NC3=C2C(=O)CC(C)(C)C3)cc1 (stereo not shown)  Ki (SLC6A3; cell-free assay; radioligand): > 10000 nM
Cc1nc2cc(OCCCCN3CCN(c4cccc(Cl)c4Cl)CC3)ccc2s1  Ki (SLC6A3; ligand displacement; radioligand): 690 nM
CCCN(CCCCNC(=O)c1cc2ccccc2[nH]1)[C@H]1CNc2ccccc2C1  Ki (DRD3; ligand displacement; radioligand; cell membranes): 1.34 nM
CC(C)(COP(=O)(O)OP(=O)(O)OC[C@H]1O[C@@H](n2cnc3c(N)ncnc32)[C@H](O)[C@@H]1OP(=O)(O)O)[C@@H](O)C(=O)NCCC(=O)NCCS  Ki (Histone acetyltransferase type B catalytic subunit (Homo sapiens, UniProt O14929); enzyme activity; inhibitor; radiometric): 41500 nM
CC1Cc2ccccc2N1C(=O)CCCN(C)[C@@H]1Cc2cccc3[nH]c(=O)n(c23)C1 (stereo partly shown)  Ki (DRD3; ligand displacement; radioligand; cell membranes): 3340 nM
CN1CCN(c2ccc(-c3ccnn3-c3ccc(S(N)(=O)=O)cc3)cc2)CC1  Ki (CA12; enzyme activity; inhibitor; stopped-flow): 404 nM
C=CCc1ccc(O)c(-c2ccc(O)c(CC=C)c2)c1  Ki (Peroxisome proliferator-activated receptor gamma (PPARG, Homo sapiens, UniProt P37231); ligand displacement; TR-FRET): 2000 nM
CCc1nc2cc(OCCCCN3CCC(c4cccc(Cl)c4Cl)CC3)ccc2s1  Ki (SLC6A3; ligand displacement; radioligand): 4000 nM
